Test results taken from ChEMBL document CHEMBL1152146, “Non-nucleoside inhibitors of the hepatitis C virus NS5B RNA-dependant RNA polymerase: 2-aryl-3-heteroaryl-1,3-thiazolidin-4-one derivatives” (Bioorg Med Chem Lett, 2008).

Assays:
[1] = test system: Hepatitis C virus; assay: Inhibition of HCV 1b NS5B Cdelta21 polymerase at 0.25 mM relative to control; parameters: species or system Hepatitis C virus subtype 1b
How it was run: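 His-tagged NS5BCΔ21 (genotype 1b) RdRp assay with compound at 0.25 mM and DMSO constant at 10%. Activity without inhibitor, after subtraction of residual background, set as 100%. Values are the mean of at least three independent measurements.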

[2] = test system: Escherichia coli; assay: Inhibition of Escherichia coli DNA polymerase 1 Klenow fragment at 0.5 mM
[3] = molecular target: Replicase polyprotein 1ab (Severe acute respiratory syndrome-related coronavirus) (UniProt P0C6X7); assay: Inhibition of SARS coronavirus nsp12 at 0.5 mM
[4] = test system: Hepatitis C virus; assay: Inhibition of HCV 1b NS5B Cdelta21 polymerase; parameters: species or system Hepatitis C virus subtype 1b
How it was run: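 N-terminal His-tagged NS5B lacking the C-terminal 21 residues (genotype 1b). RdRp activity read as total incorporation of radiolabeled UTP on poly rA/U12. IC50 taken from dose–response curves of 8–12 concentrations, run in duplicate in two independent experiments. DMSO held at 10% in all reactions.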

| SMILES | inhibition at 250 µM [1] [%] | inhibition [2] [%] | inhibition [3] [%] | IC50 [4] [µM] |
| --- | --- | --- | --- | --- |
| Cc1cc(C(F)(F)F)nc(N2C(=O)CSC2c2c(Cl)cccc2Cl)n1 (stereo not given) | 72.1 | < 50 | < 50 | – |
| Cc1cc(-c2ccccc2)nc(N2C(=O)CSC2c2c(Cl)cccc2Cl)n1 (stereo not given) | 63.6 | < 50 | < 50 | – |
| Cc1cc(C(F)(F)F)nc(N2C(=O)CSC2c2c(Br)cccc2Br)n1 (stereo not given) | 76.3 | < 50 | < 50 | – |
| O=C1CSC(c2c(Cl)cccc2Cl)N1Cc1cccnc1 (stereo not given) | 75.6 | < 50 | < 50 | – |
| O=C1CCSC(c2c(Cl)cccc2Cl)N1Cc1ccco1 (stereo not given) | 94.2 | < 50 | < 50 | 52.6 |
| O=C1CSC(c2c(F)cccc2Cl)N1c1ccc2ccccc2n1 (stereo not given) | 60 | < 50 | < 50 | – |
| O=C1CSC(c2c(F)cccc2F)N1c1nc(-c2ccccc2)cc(-c2ccccc2)n1 (stereo not given) | 73.3 | < 50 | < 50 | – |
| O=C1CSC(c2ccc(-c3ccnc4ccccc34)cc2)N1c1ccccn1 (stereo not given) | 62.2 | < 50 | < 50 | – |
| CC1SC(c2c(Cl)cccc2Cl)N(c2ccccn2)C1=O (stereo not given) | 73 | < 50 | < 50 | – |
| O=C1CSC2(CCN(Cc3ccccc3)CC2)N1c1ccccn1 | 85.6 | < 50 | < 50 | 71.9 |
| O=C1CSC(c2c(Cl)cccc2Cl)N1Cc1ccco1 (stereo not given) | 72.3 | < 50 | < 50 | – |
| COc1cc(O)c2c(c1)oc(=O)c1c3cc(O)c(O)cc3oc21 [WEDELOLACTONE] | – | – | – | 36.1 |
| CN(C)c1ccc(C2SCC(=O)N2c2ccccn2)cc1 (stereo not given) | 76.4 | < 50 | < 50 | – |
| O=C1CSC(c2c(Cl)cccc2Cl)N1c1nc(-c2ccccc2)cc(C(F)(F)F)n1 (stereo not given) | 66.4 | < 50 | < 50 | – |
| O=C1CSC(c2c(Br)cccc2Br)N1Cc1cccs1 (stereo not given) | 62.3 | < 50 | < 50 | – |
| CC1SC(c2c(Cl)cccc2Cl)N(Cc2cccnc2)C1=O (stereo not given) | 95.6 | < 50 | < 50 | 41.8 |
| CCc1nnc(N2C(=O)CSC2c2c(F)cccc2F)s1 (stereo not given) | – | – | < 50 | – |
| O=C1CSC(c2c(Cl)cccc2Cl)N1c1nc(-c2ccccc2)cc(-c2ccccc2)n1 (stereo not given) | 73.1 | < 50 | < 50 | – |
| O=C1CSC(c2ccc(F)cc2)N1c1ccccn1 (stereo not given) | 98 | < 50 | < 50 | 31.9 |
| Cc1cccc(N2C(=O)CSC2c2ccc(N(C)C)cc2)n1 (stereo not given) | 84.7 | < 50 | < 50 | 79.4 |
| Cc1cccc(N2C(=O)CSC2c2ccc(-c3cccnc3)cc2)n1 (stereo not given) | 64.2 | < 50 | < 50 | – |
| Cc1cc(C(F)(F)F)nc(N2C(=O)CSC2c2c(F)cccc2Cl)n1 (stereo not given) | 63.6 | < 50 | < 50 | – |
| CC1SC(c2c(Cl)cccc2Cl)N(Cc2ccco2)C1=O (stereo not given) | 97.8 | < 50 | < 50 | 32.2 |
| O=C(NN1C(=O)CSC1c1ccccc1F)c1cc(-c2ccc(F)cc2F)ccc1O (stereo not given) | 92.4 | – | < 50 | 48 |
| O=C1CSC(c2c(F)cccc2Cl)N1c1nc(-c2ccccc2)cc(-c2ccccc2)n1 (stereo not given) | 70.6 | < 50 | < 50 | – |
| Cc1cc(-c2ccccc2)nc(N2C(=O)CSC2c2c(F)cccc2Cl)n1 (stereo not given) | 65.5 | < 50 | < 50 | – |
